{
  "source": "ChEMBL document CHEMBL1177762",
  "about": "“Identification of a sulfonamide series of CCR2 antagonists” (Bioorg Med Chem Lett, 2010)",
  "key": {"[1]": {"target": "T1, C-C chemokine receptor type 2 (Homo sapiens, UniProt P41597)", "assay": "Antagonist activity at human CCR2 expressed in CHO cells assessed as inhibition of MCP1-induced [35S]-GTPgammaS binding after 3 hrs", "type": "functional, cell-based"}, "[2]": {"target": "T1, C-C chemokine receptor type 2", "assay": "Antagonist activity at CCR2 in human THP1 cells assessed as inhibition of CCL2-induced chemotaxis at 1 uM in presence of 0.1% human serum", "type": "functional, cell-based", "settings": "THP-1", "procedure,_shortened": "(§1)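 Boyden chamber (48-well) chemotaxis of THP-1 cells stimulated with CCL2. Foetal bovine serum or human serum was added to the assay buffer.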"}, "[3]": {"target": "T1, C-C chemokine receptor type 2", "assay": "Antagonist activity at CCR2 in human THP1 cells assessed as inhibition of CCL2-induced chemotaxis at 1 uM in presence of 1% human serum", "type": "functional, cell-based", "settings": "THP-1", "procedure,_shortened": "as §1"}, "[4]": {"assay": "Lipophilicity, log D of the compound", "type": "physicochemical", "settings": "octanol/water"}, "Albumin [5]": {"target": "T2, Albumin (Homo sapiens, UniProt P02768)", "T2 sequence (P02768 whole entry)": "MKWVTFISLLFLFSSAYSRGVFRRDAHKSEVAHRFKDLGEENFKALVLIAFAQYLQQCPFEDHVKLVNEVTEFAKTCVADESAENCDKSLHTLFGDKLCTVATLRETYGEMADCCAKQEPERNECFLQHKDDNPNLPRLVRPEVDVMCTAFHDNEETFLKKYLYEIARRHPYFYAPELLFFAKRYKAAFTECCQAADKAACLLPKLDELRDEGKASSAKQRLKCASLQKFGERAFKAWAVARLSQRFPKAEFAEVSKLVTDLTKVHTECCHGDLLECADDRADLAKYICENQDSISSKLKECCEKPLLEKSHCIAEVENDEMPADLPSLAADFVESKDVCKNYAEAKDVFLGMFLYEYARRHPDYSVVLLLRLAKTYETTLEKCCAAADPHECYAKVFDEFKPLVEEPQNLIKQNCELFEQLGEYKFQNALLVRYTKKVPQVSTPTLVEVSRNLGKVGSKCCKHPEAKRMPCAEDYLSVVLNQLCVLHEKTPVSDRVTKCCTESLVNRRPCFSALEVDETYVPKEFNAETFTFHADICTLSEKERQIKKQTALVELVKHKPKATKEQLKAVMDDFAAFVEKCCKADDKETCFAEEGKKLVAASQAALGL", "assay": "Binding affinity to immobilised human serum albumin by chromatographic analysis", "type": "ADME", "settings": "isolated protein"}, "Albumin [6]": {"target": "T2, Albumin", "assay": "Binding affinity to immobilised human serum albumin by ultrafiltration and biacore method", "type": "ADME", "settings": "isolated protein"}, "[7]": {"target": "T3, C-C chemokine receptor type 1 (Homo sapiens, UniProt P32246)", "T3 sequence (P32246 whole entry)": "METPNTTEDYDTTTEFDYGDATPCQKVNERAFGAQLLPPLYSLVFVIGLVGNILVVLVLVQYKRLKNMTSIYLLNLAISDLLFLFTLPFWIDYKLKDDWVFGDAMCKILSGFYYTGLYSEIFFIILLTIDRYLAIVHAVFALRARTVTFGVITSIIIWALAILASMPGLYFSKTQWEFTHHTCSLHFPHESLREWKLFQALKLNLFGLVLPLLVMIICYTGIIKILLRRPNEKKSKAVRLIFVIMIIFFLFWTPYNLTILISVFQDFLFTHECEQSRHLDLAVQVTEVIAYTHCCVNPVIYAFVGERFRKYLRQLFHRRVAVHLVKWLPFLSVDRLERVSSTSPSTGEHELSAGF", "assay": "Antagonist activity at human CCR1 assessed as inhibition of MIP-1-alpha-induced [35S]-GTPgammaS binding after 3 to 4 hrs", "type": "functional"}, "[8]": {"target": "C-C chemokine receptor type 2 (Mus musculus, UniProt P51683)", "sequence (P51683 whole entry)": "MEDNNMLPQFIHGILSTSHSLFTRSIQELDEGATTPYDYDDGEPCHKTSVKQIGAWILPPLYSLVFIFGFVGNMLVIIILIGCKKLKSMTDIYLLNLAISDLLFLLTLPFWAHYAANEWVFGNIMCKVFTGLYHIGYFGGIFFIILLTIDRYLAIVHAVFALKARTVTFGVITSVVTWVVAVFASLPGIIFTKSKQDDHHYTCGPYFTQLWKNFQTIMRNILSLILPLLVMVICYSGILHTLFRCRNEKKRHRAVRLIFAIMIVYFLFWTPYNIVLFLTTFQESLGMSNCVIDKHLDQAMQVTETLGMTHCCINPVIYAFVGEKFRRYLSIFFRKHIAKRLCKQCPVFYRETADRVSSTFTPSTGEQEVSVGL", "assay": "Antagonist activity at mouse CCR2", "type": "functional"}, "[9]": {"target": "C-C chemokine receptor type 1 (Homo sapiens) (UniProt P32246)", "assay": "Antagonist activity at CCR1"}, "[10]": {"target": "T1, C-C chemokine receptor type 2", "assay": "Antagonist activity at CCR2 in human THP1 cells assessed as inhibition of CCL2-induced chemotaxis at 10 uM in presence of 1% human serum", "type": "functional, cell-based", "settings": "THP-1", "procedure,_shortened": "as §1"}, "[11]": {"target": "C-C chemokine receptor type 1 (Homo sapiens) (UniProt P32246)", "assay": "Antagonist activity at human CCR1"}},
  "data": [
    {"smiles": "O=C(O)c1ccccc1Oc1ccc(Cl)cc1NS(=O)(=O)c1ccc(Cl)s1", "values": [
      {"measurement": "Ki", "setting": "[1]", "value": 5.01, "unit": "nM"}
    ]},
    {"smiles": "O=C(O)c1ccccc1Oc1ncncc1NS(=O)(=O)c1ccc(Cl)c(Cl)c1", "values": [
      {"measurement": "Ki", "setting": "[1]", "value": 398, "unit": "nM"}
    ]},
    {"smiles": "O=C(O)c1cncc(Oc2ncc(Cl)cc2NS(=O)(=O)c2ccc(Cl)c(Cl)c2)c1", "values": [
      {"measurement": "Ki", "setting": "[1]", "value": 10, "unit": "nM"},
      {"measurement": "inhibition", "setting": "[2]", "value": 17, "unit": "%"},
      {"measurement": "inhibition", "setting": "[3]", "value": 0, "unit": "%"},
      {"measurement": "logD", "setting": "[4]", "value": -0.67}
    ]},
    {"smiles": "O=C(O)c1ccccc1Oc1cnccc1NS(=O)(=O)c1ccc(Cl)c(Cl)c1", "values": [
      {"measurement": "Ki", "setting": "[1]", "value": 50.1, "unit": "nM"},
      {"measurement": "inhibition", "setting": "[2]", "value": 15, "unit": "%"},
      {"measurement": "inhibition", "setting": "[3]", "value": 0, "unit": "%"}
    ]},
    {"smiles": "O=S(=O)(Nc1cc(Cl)cnc1Oc1cccnc1)c1ccc(Cl)c(Cl)c1", "values": [
      {"measurement": "Ki", "setting": "[1]", "value": 20, "unit": "nM"},
      {"measurement": "inhibition", "setting": "[2]", "value": 36, "unit": "%"},
      {"measurement": "inhibition", "setting": "[3]", "value": 5.4, "unit": "%"},
      {"measurement": "logD", "setting": "[4]", "value": 2.32},
      {"measurement": "Activity", "setting": "Albumin [5]", "value": "> 98", "unit": "%"},
      {"measurement": "Activity", "setting": "Albumin [6]", "value": "> 99.5", "unit": "%"}
    ]},
    {"smiles": "O=S(=O)(Nc1cc(Cl)cnc1Oc1cccnn1)c1ccc(Cl)c(Cl)c1", "values": [
      {"measurement": "Ki", "setting": "[1]", "value": 200, "unit": "nM"}
    ]},
    {"smiles": "O=C(O)c1ccccc1Oc1nccnc1NS(=O)(=O)c1ccc(Cl)c(Cl)c1", "values": [
      {"measurement": "Ki", "setting": "[1]", "value": 794, "unit": "nM"}
    ]},
    {"smiles": "O=C(O)c1c(F)cccc1Oc1ccc(C(F)(F)F)cc1NS(=O)(=O)c1ccc(Cl)cc1", "values": [
      {"measurement": "Ki", "setting": "[1]", "value": 126, "unit": "nM"},
      {"measurement": "Ki", "setting": "[7]", "value": 126, "unit": "nM"},
      {"measurement": "Ki", "setting": "[8]", "value": 1000, "unit": "nM"}
    ]},
    {"smiles": "Cc1ccc(NS(=O)(=O)c2ccc(Cl)cc2)c(Oc2ccccc2C(=O)O)c1", "values": [
      {"measurement": "Ki", "setting": "[1]", "value": 631, "unit": "nM"},
      {"measurement": "Ki", "setting": "[9]", "value": 631, "unit": "nM"}
    ]},
    {"smiles": "O=C(O)c1ccccc1Oc1ccccc1NS(=O)(=O)c1ccc(Cl)cc1", "values": [
      {"measurement": "Ki", "setting": "[1]", "value": 251, "unit": "nM"},
      {"measurement": "Ki", "setting": "[7]", "value": 316, "unit": "nM"},
      {"measurement": "Ki", "setting": "[8]", "value": 2000, "unit": "nM"}
    ]},
    {"smiles": "O=C(O)c1ccccc1Oc1ncccc1NS(=O)(=O)c1ccc(Cl)c(Cl)c1", "values": [
      {"measurement": "Ki", "setting": "[1]", "value": 31.6, "unit": "nM"},
      {"measurement": "inhibition", "setting": "[2]", "value": 60, "unit": "%"},
      {"measurement": "inhibition", "setting": "[3]", "value": 41, "unit": "%"}
    ]},
    {"smiles": "O=C(O)c1ccccc1Oc1cccc(F)c1NS(=O)(=O)c1ccc(Cl)cc1", "values": [
      {"measurement": "Ki", "setting": "[1]", "value": "> 3160", "unit": "nM"},
      {"measurement": "Ki", "setting": "[9]", "value": "> 3160", "unit": "nM"}
    ]},
    {"smiles": "O=C(O)c1ccccc1Oc1ccc(F)cc1NS(=O)(=O)c1ccc(Cl)cc1", "values": [
      {"measurement": "Ki", "setting": "[1]", "value": 39.8, "unit": "nM"},
      {"measurement": "inhibition", "setting": "[10]", "value": 52, "unit": "%"},
      {"measurement": "Ki", "setting": "[11]", "value": 251, "unit": "nM"}
    ]},
    {"smiles": "O=C(O)c1ccccc1Oc1ccc(Cl)cc1NS(=O)(=O)c1cccc(Cl)c1", "values": [
      {"measurement": "Ki", "setting": "[1]", "value": 7.94, "unit": "nM"}
    ]},
    {"smiles": "CS(=O)(=O)c1ccc(Oc2ccccc2C(=O)O)c(NS(=O)(=O)c2ccc(Cl)cc2)c1", "values": [
      {"measurement": "Ki", "setting": "[1]", "value": "> 3160", "unit": "nM"}
    ]},
    {"smiles": "O=C(O)c1c(F)cccc1Oc1ncc(Cl)cc1NS(=O)(=O)c1ccc(Cl)c(Cl)c1", "values": [
      {"measurement": "Ki", "setting": "[1]", "value": 2, "unit": "nM"}
    ]}
  ]
}
